From ChEMBL document CHEMBL1144496, “Design, synthesis, and biological evaluation of novel iso-D-2',3'-dideoxy-3'-fluorothianucleoside derivatives” (Bioorg Med Chem, 2007)
Values after ≈ are worked out from the molar mass of the structure shown. Active and inactive are the calls of the source. The rule behind the calls is not given here.

What was measured:
[1] = test system: Human immunodeficiency virus 1; assay: Antiviral activity against HIV1 3B by CPE assay; type: functional, organism-based; conditions: Human immunodeficiency virus 1, 3B
[2] = test system: Vesicular stomatitis virus; assay: Antiviral activity against vesicular stomatitis virus by CPE assay; type: functional, organism-based
Procedure, shortened: (§1)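 Compounds were tested at concentrations up to 100 μg/mL, and antiviral activity was expressed as EC50. For the […] line, the virus was strain […]. Cell hosts named in the work were MT4 (HTLV-1-infected human T-lymphocytes), HeLa and Vero (African green monkey kidney) cells.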

[3] = test system: Feline infectious peritonitis virus; assay: Antiviral activity against FIP WSU; type: functional
Procedure, shortened: (§2)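 Feline virus strain WSU screened together with influenza A strains; test concentrations went up to 100 μg/mL, with antiviral activity and cytotoxicity both assessed.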

Influenza A virus [4] = assay: Antiviral activity against influenza virus type A H3N2; type: functional, organism-based
Procedure, shortened: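 Influenza A viruses were H1N1 strain Taiwan and H3N2 strain Johannesburg. Compounds were tested for antiviral activity and cytotoxicity at concentrations up to 100 μg/mL.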

Human alphaherpesvirus 2 = assay: Antiviral activity against HSV2 by CPE assay; type: functional, organism-based; procedure, shortened: as §1
Coxsackievirus B3 = assay: Antiviral activity against coxsackie B virus type 3 by CPE assay; type: functional, organism-based; conditions: Enterovirus B
HeLa = assay: Cytotoxicity against human HeLa cells; type: cell-based
Procedure, shortened: (§3)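 Cytotoxicity was assessed on uninfected cells: Vero (African green monkey kidney) and HeLa (human cervical carcinoma). Compounds were tested up to 100 μg/mL, and the value was reported as CC50, the 50% cytotoxic concentration.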

[5] = test system: Human T-cell leukemia virus type I; assay: Cytostatic activity against HTLV1 infected human MT4 lymphocyte; type: functional
Procedure, shortened: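 HTLV-1-infected human T-lymphocyte MT4 cells were exposed to compound at concentrations up to 100 μg/mL. Read-out was the 50% cytostatic concentration (CS50).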

Vero = assay: Cytotoxicity against Vero cells; type: cell-based; conditions: chlorocebus sabaeus; procedure, shortened: as §3
Human alphaherpesvirus 1 = assay: Antiviral activity against HSV1 by CPE assay; type: functional, organism-based; procedure, shortened: as §1
[6] = test system: Encephalomyocarditis virus; assay: Antiviral activity against encephalomyocarditis virus by CPE assay; type: functional, organism-based; conditions: Cardiovirus A; procedure, shortened: as §1
Influenza A virus [7] = type: functional, organism-based; conditions: H1N1
Feline coronavirus = assay: Antiviral activity against Feline coronavirus WSU; type: functional, organism-based; procedure, shortened: as §2

Structure (SMILES) | EC50 [1] | EC50 [2] | Activity [3] | Activity (Influenza A virus [4]) | EC50 (Human alphaherpesvirus 2) | EC50 (Coxsackievirus B3) | CC50 (HeLa) | CS50 [5] | CC50 (Vero) | EC50 (Human alphaherpesvirus 1) | EC50 [6] | Activity (Influenza A virus [7]) | Activity (Feline coronavirus)
Cc1cn([C@@H]2CS[C@H](CO)[C@H]2F)c(=O)[nH]c1=O | > 100 µg/mL | > 100 µg/mL | inactive | inactive | > 100 µg/mL | > 100 µg/mL | > 100 µg/mL | >100 µg/mL | > 100 µg/mL | > 100 µg/mL | > 100 µg/mL | inactive | inactive
Nc1ccn([C@@H]2CS[C@H](CO)[C@H]2F)c(=O)n1 | > 100 µg/mL | 9.43 µg/mL (≈ 38.4 µM) | inactive | inactive | > 100 µg/mL | > 14.5 µg/mL | 14.54 µg/mL (≈ 59.3 µM) | >100 µg/mL | > 100 µg/mL | > 100 µg/mL | > 14.5 µg/mL | inactive | inactive
Nc1ncnc2c1ncn2[C@@H]1CS[C@H](CO)[C@H]1F | > 100 µg/mL | > 100 µg/mL | inactive | inactive | > 100 µg/mL | > 100 µg/mL | > 100 µg/mL | >100 µg/mL | > 100 µg/mL | > 100 µg/mL | > 100 µg/mL | inactive | inactive
NC(=O)c1ncn([C@@H]2O[C@H](CO)[C@@H](O)[C@H]2O)n1 [RIBAVIRIN] |  | 10.3 µg/mL (≈ 42.3 µM) |  |  |  | 64.1 µg/mL (≈ 262 µM) | > 300 µg/mL |  |  |  | 23.4 µg/mL (≈ 96 µM) |  | 
O=c1ccn([C@@H]2CS[C@H](CO)[C@H]2F)c(=O)[nH]1 | > 100 µg/mL | > 100 µg/mL | inactive | inactive | > 100 µg/mL | > 100 µg/mL | > 100 µg/mL | >100 µg/mL | > 100 µg/mL | > 100 µg/mL | > 100 µg/mL | inactive | inactive
O=c1[nH]cnc2c1ncn2[C@H]1CC[C@@H](CO)O1 [DIDANOSINE] |  |  |  |  | 0.47 µg/mL (≈ 1.99 µM) |  |  | >100 µg/mL | > 10 µg/mL | 0.17 µg/mL (≈ 0.72 µM) |  |  | 
